Bioassay records deposited in PubChem BioAssay by several laboratories.
In the library only some 4.3% were active in any assay of this set; here they are far more common.
NF-kB neuron act: compounds increasing NF-kB expression in human neuronal cells | NF-kB reporter expression; stronger effect = higher value | fold change at 12.5 µM | hit rate 1.6% among 190,000 | AID 1239; in the data active = fold change above about 3.3
SDO1 yeast rescue: compounds rescuing growth of sdo1-depleted yeast, bone marrow failure model. z-score at 10 µM. hit rate 0.21% among 140,000. S. cerevisiae sdo1-depleted JHY4D growth rescue, OD600 30 h; stronger effect = higher value; pdr5 snq2 efflux-pump mutant strain;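 active = z-score above 3 at both the 24 hr and the 30 hr optical density reads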;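 also: z-score against mean and SD of all compound wells on the same plate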
FLuc inh counter: inhibits firefly luciferase, flagging false hits in luciferase inhibition screens; inhibition, % at 10 µM; AID 1006; ATPLite firefly luciferase biochemical luminescence, 10 min; P08659; hit rate 1.5% among 200,000;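 active = inhibition above about 50% when tested at 10 µM, limit read from the data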
Target sequence (P08659 whole entry, looked up): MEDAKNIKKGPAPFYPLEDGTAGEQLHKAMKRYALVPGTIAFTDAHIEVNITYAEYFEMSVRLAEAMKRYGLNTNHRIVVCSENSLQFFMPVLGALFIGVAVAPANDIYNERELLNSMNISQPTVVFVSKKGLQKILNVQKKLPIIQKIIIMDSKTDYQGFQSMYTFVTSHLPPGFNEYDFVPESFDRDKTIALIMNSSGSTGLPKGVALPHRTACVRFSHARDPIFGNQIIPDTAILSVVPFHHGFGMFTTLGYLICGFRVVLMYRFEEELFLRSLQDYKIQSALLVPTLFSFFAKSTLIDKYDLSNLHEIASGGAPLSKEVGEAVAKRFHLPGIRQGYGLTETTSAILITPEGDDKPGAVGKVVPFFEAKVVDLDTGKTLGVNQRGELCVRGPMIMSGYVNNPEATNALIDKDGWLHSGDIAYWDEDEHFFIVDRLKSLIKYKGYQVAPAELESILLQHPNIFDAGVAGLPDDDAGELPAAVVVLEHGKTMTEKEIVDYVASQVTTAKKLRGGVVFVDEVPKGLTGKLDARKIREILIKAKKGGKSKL
STAT1 act: increases IFN-gamma driven STAT1 reporter signal | hit rate 2.6% among 200,000 | AID 932 | NIH 3T3 STAT1-luciferase reporter, luminescence; 100% = IFN-gamma alone, no compound | activation (% of control), % at 5.5 µM;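 active = activation above the screen-wide mean activation plus 3 SD, cut at about 130% in these data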;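 also: raw ratio to IFN-gamma control signal so 100% means no change and 0% no light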
FLuc act counter: firefly luciferase counter-screen for stimulation assays. activation factor at 10 µM. ATPlite luciferase biochemical, luminescence, 10 min; 0 = ATP-free wells, 1 = DMSO control. P08659. 200,000 tested, under 10 active;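 active = luciferase activation factor, scaled between plate controls, of at least 2 with compound at 10 µM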
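System: luciferase plus luciferin reagent, cell-free; medium: PBS as buffer for the ATP substrate; dosing: test compounds dosed from 2 mM stocks in 100% DMSO; timing: 10 min post-reagent at room temperature; measured by: luminescence measurement of luciferase light output; evaluation: luciferase activation, seen as luminescence increase over controls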
APP 5'UTR act: APP 5'UTR luciferase reporter activation | SH-SY5Y APP 5'UTR luciferase reporter, luminescence; zero percent = DMSO vehicle wells | activation, % at 2 µM | hit rate 1% among 190,000 | AID 1276;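 active = activation above a set limit, based on mean plus 3 SD of controls, cut at about 140% in these data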
* = called active by the depositor; x = no result given.

SMILES	NF-kB neuron act	SDO1 yeast rescue	FLuc inh counter	STAT1 act	FLuc act counter	APP 5'UTR act
O=C(Nc1ccccn1)C12CC3CC(CC(C3)C1)C2	1.39	-0.36	0.0	98.0	1	-11.6
COc1ccc(-c2[nH]ncc2N=Nc2ccccc2)cc1	1.63	x	-1.2	129.8*	1	-17.6
CNc1ncc(C(=O)c2ccc(Br)cc2)s1	3.5*	x	41.1	140.2*	0.6	94.0
Cc1nc(-c2ccccc2)sc1C(=O)NN	1.1	x	-6.8	113.2	1.1	-72.7
COc1cccc(-c2cc(C(=O)N3C(C)CCCC3C)no2)c1 (stereo unspecified)	3.31*	-0.62	13.9	136.4*	0.9	71.4
CCOC(=O)N1CCN(Cc2nc(-c3cccs3)no2)CC1	1.23	x	1.8	100.7	1	8.6
CC(=O)Oc1ccc(C)cc1-n1nc2ccccc2n1	3.49*	-1.01	-0.1	115.4	1	104.5
CCOc1ccc(C(=O)Nc2ncccc2Cl)cc1	2.47	x	21.0	129.3*	0.8	42.5
O=S(=O)(c1ccc(S(=O)(=O)N(Cc2cccs2)CC2CCCO2)cc1)N1CCCCC1 (stereo unspecified)	1.37	0.85	-3.9	129.0*	1	20.6
Cn1c(CNC(=O)c2ccccc2)nnc1SCC(=O)Nc1nccs1	1.09	x	6.8	108.3	0.9	15.9
CCCCc1ccc(NS(=O)(=O)c2cccs2)cc1	1.01	-2.78	-5.0	100.0	1.1	0.4
COc1ccccc1/C=C/C(=O)NCC(=O)N1CCC(N(C)C2CCCC2)CC1	1.33	x	3.5	99.2	1	-10.6
Cc1cc(C2=NNC(=NC3CC3)SC2)c(C)n1-c1ccccc1	0.13	-1.46	96.8*	16.9	0	-75.9
Cc1nn(Cc2ccccc2)c(Cl)c1C(=O)NCCc1ccccc1	4.31*	-0.92	13.2	149.3*	0.9	90.8
Cc1cccc(N2C(=O)C3CCC(c4ccccc4)CC3C2=O)c1 (stereo unspecified)	1.18	-0.21	-3.3	104.8	1	-7.6
Cc1ccc(C(=O)Cn2cnc3ccccc3c2=O)cc1C	3.33*	-1.74	9.4	137.7*	0.9	28.3
O=C(Nc1cccc(C(=O)O)c1)Nc1ccccc1Cl	1.72	x	26.0	25.7	0.7	65.4
C/C(=N\NC(=O)c1ccc(Cl)cc1)c1cccc(NC(=O)c2cccnc2)c1	1.05	0.3	63.2*	103.1	0.4	-7.3
C/C(=N\OC(=O)c1cccc(C)c1)c1sc(-c2ccccc2)nc1C	3.58*	-0.09	-4.4	113.6	1	2.1
CCOC(=O)c1cc(-c2ccccc2)sc1NC(=O)C(C)OC(=O)c1cccnc1Cl (stereo unspecified)	1.17	-0.66	-5.6	95.0	1.1	9.6
N/N=C(\c1ccccc1)C12CN3CN(CN(C3)C1)C2	1.03	0.03	0.0	105.2	1	-19.0
COc1cc(CN2CCC(C(=O)N3CCCC(C)C3)CC2)cc(Br)c1O (stereo unspecified)	1	0.6	-7.0	99.0	1.1	8.8
O=C(Nc1ccc2c(c1)OCCO2)Nc1ccc2c(c1)OCO2	6.63*	x	93.2*	71.8	0.1	173.8*
Cc1cccc(C)c1NC(=S)N/N=C/c1ccc(OCCC(C)C)cc1	1.53	-0.44	-7.1	105.4	1.1	x
CN1CCN(C2=CC(=O)OC23CCCCC3)CC1	1.03	0.39	-5.8	101.9	1.1	-11.0
SMILES	NF-kB neuron act	SDO1 yeast rescue	FLuc inh counter	STAT1 act	FLuc act counter	APP 5'UTR act
CCNc1nc(N)c(C(=O)c2ccc(Cl)s2)s1	3.72*	-0.21	2.8	144.2*	1	58.3
O=C(Nc1cccnc1)c1ccc(F)cc1	1.12	-0.29	-2.4	99.4	1	2.9
Cc1nnc(SCC(=O)Nc2nsc(-c3ccc(C(C)(C)C)cc3)n2)s1	8.57*	-1.17	11.2	141.1*	0.9	146.8*
O=C(O)COc1ccccc1/C=N/NC(=O)c1cc(-c2ccc(F)cc2)nc2ccccc12	0.93	x	58.6*	98.6	0.4	24.4
Cc1cnc(NC(=O)COc2ccccc2Cl)s1	1.09	0.29	91.4*	44.5	0.1	100.3
Nc1nnc(SCc2nnc(-c3ccccc3)o2)s1	1.12	x	2.0	102.7	1	11.3
O=C(c1ccc(S(=O)(=O)c2ccccc2Cl)c([N+](=O)[O-])c1)N1CCCCCC1	0.57	-1.12	-1.8	93.8	1	-7.0
O=C(CCc1ccccc1)Nc1ccc2c(c1)OCCO2	4.54*	0.34	34.5	145.4*	0.7	132.1
CCCC(=O)N1CCN(c2nc(CC(C)C)c3c(c2C#N)CCC3)CC1	1	-0.56	-4.0	95.3	1	-6.1
CCOC(=O)c1sc2nc(C)cc(-c3ccccc3)c2c1N	1.11	-0.91	-2.9	93.6	1	-6.2
CC(C)CCNC(=O)c1ccc(-c2ccccc2)cc1	2.87	x	17.9	132.2*	0.8	54.9
O=C(O)c1cc(-c2c[nH]c3ccccc23)nc2ccc3ccccc3c12	1.25	x	79.7*	88.9	0.2	11.2
O=S(=O)(c1ccc(F)cc1)N1CCN(Cc2ccccn2)CC1	1.15	x	-7.0	102.1	1.1	5.9
N#C/C(=N\Nc1cccc(F)c1)C(=N)N1CCCCCC1	5.25*	x	62.3*	144.7*	0.4	149.9*
CCc1nnc(NS(=O)(=O)c2ccc(NC(=S)NC(=O)/C=C/c3ccc(F)cc3)cc2)s1	0.98	0.59	-4.3	103.4	1	3.3
Cc1cccc(C(=O)NC(=S)NNC(=O)c2cccs2)c1	0.92	-0.32	4.3	106.3	1	-0.1
COc1ccc(N(C(=O)/C=C/c2ccc(OC)c(OC)c2)C2=CC3CCC(C2)N3C)cc1 (stereo unspecified)	1.05	x	-7.3	96.7	1.1	10.3
c1ccn2cc(CSC3=NCCS3)nc2c1	1.86	0.82	1.7	129.7*	1	51.0
CCOc1ccc(N/C=C\C(=O)c2ccc3c(c2)OCO3)cc1	2.26	-0.94	x	130.9*	x	-7.8
Clc1ccc(SCc2cn3cccnc3n2)cc1	1.77	-0.06	3.7	123.8	1	3.0
CCCn1c(-c2ccc(OC)cc2)nc2ccccc21	0.77	-1.02	5.2	92.2	0.9	15.6
Cc1ccc(/C=C/C(=O)c2ccc(N3CCOCC3)cc2)s1	3.28	x	94.5*	134.7*	0.1	106.0
COc1ccc(-c2nc(SC(CC(=O)NCCN3CCOCC3)c3cccs3)n[nH]2)cc1 (stereo unspecified)	1.01	x	-6.2	101.7	1.1	10.5
COc1ccc(N=Cc2c(O)c3ccccc3oc2=O)cc1	0.93	1.33	88.2*	139.8*	0.1	13.7
CC(C)C(=O)Nc1cccc(C(=O)Nc2nnc(C(C)(C)C)s2)c1	1.2	0.2	-0.3	103.0	1	5.0
CC1=CC2=NC(=O)/C(=C\c3cccn3CCOc3cc(C)ccc3C)C(=N)N2O1	0.83	-1.18	-9.5	96.6	1.1	-3.8
